# Laboratory results reported in ChEMBL document CHEMBL4433264, “Novel hydrophilic galactose-conjugated chlorin e6 derivatives for photodynamic therapy and fluorescence imaging” (Bioorg Med Chem Lett, 2019).
# Experiments:
# [1] = Aqueous solubility of the compound by UV spectroscopy; type: physicochemical; details: buffer
# [2] = Dark toxicity in human HeLa cells assessed as reduction in cell viability; type: cell-based
# Method in brief: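 HeLa cells were grown in DMEM/F12 with 10% FBS, without antibiotics, at 37 °C and 5% CO2, and exposed to compound without irradiation. Live cells were counted by fluorometric microculture cytotoxicity assay (FMCA), with 10 independent microcultures per concentration. Outliers were screened by Grubbs criterion, and IC50 was derived from concentration versus survival index (±SE).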
# [3] = Potency index, ratio of IC50 for dark toxicity in human HeLa cells to IC50 for phototoxicity in human HeLa cells in presence of irradiation with LED light at 12 J/cm2; type: cell-based; details: read-out: Ratio IC50
# Method in brief: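 The index is dark IC50 divided by photoinduced IC50 in HeLa cells. Both IC50 values come from FMCA viability readings (10 microcultures per concentration, Grubbs outlier check, fit of concentration versus survival index). The phototoxicity arm used 660 nm LED irradiation at 12 J/cm2.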
# [4] = test system: HeLa; assay: Phototoxicity in human HeLa cells assessed as reduction in cell viability in presence of irradiation with LED light at 12 J/cm2; type: functional, cell-based; details: light or radiation study
# Method in brief: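 HeLa cells were cultured in DMEM/F12 with 10% FBS, antibiotic-free, at 37 °C and 5% CO2. Compound-treated cells were irradiated with a 660 nm LED at 12 J/cm2. Viable cells were quantified by FMCA using 10 independent microcultures per concentration. Grubbs criterion removed artifacts before IC50 was calculated from concentration versus survival index (±SE).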
# [5] = Drug penetration in human HeLa cells at 10 uM measured after 40 mins by fluorescence microscopy; type: ADME, cell-based
# Method in brief: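 HeLa cells were incubated for 40 min with compound at 10 μM, alongside untreated cells. Uptake was judged by intracellular red fluorescence under fluorescence microscopy, paired with light micrographs of the same fields.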
solubility [1],Drug uptake [5],Compound,IC50 [2],selectivity ratio [3],IC50 [4]
Soluble,Active,C=Cc1c(C)c2cc3nc(c(CC(=O)OC)c4[nH]c(cc5nc(cc1[nH]2)C(C)=C5CC)c(C)c4C(=O)NCCN(C[C@H]1OC(O)[C@H](O)[C@@H](O)[C@H]1O)C[C@H]1OC(O)[C@H](O)[C@@H](O)[C@H]1O)[C@@H](CCC(=O)NCCN(C[C@H]1OC(O)[C@H](O)[C@@H](O)[C@H]1O)C[C@H]1OC(O)[C@H](O)[C@@H](O)[C@H]1O)[C@@H]3C (some centres undefined),59.6 µM,38,1.57 µM
Soluble,Active,C=Cc1c(C)c2cc3nc(c(CC(=O)OC)c4[nH]c(cc5nc(cc1[nH]2)C(C)=C5CC)c(C)c4C(=O)NCCN(C[C@H]1OC(O)[C@H](O)[C@@H](O)[C@H]1O)C[C@H]1OC(O)[C@H](O)[C@@H](O)[C@H]1O)[C@@H](CCC(=O)O)[C@@H]3C (some centres undefined),39 µM,31,1.24 µM
Soluble,Active,C=Cc1c(C)c2cc3nc(c(CC(=O)OC)c4[nH]c(cc5nc(cc1[nH]2)C(C)=C5CC)c(C)c4C(=O)NCCN(C[C@H]1OC(O)[C@H](O)[C@@H](O)[C@H]1O)C[C@H]1OC(O)[C@H](O)[C@@H](O)[C@H]1O)[C@@H](CCC(=O)OC)[C@@H]3C (some centres undefined),6.1 µM,–,1.11 µM
